Laboratory results taken from ChEMBL document CHEMBL1781989, “Novel β-carboline-tripeptide conjugates attenuate mesenteric ischemia/reperfusion injury in the rat” (2011).
Non-standard residues stand in square brackets, D forms with d. Residues, ends and D or L forms follow the SMILES beside them. Tpi = O=C(O)[C@@H]1Cc2c([nH]c3ccccc23)CN1

The compounds below were run on Mus musculus (assay: Analgesic activity in ICR mouse assessed as increase in pain threshold at 0.15 mmol/kg, po after 30 mins by tail flick method (reference value: 5.03 +/- 10.26 %)).
Type: functional

| SMILES | Activity [%] |
| --- | --- |
| CC(C)C[C@H](N)C(=O)N[C@@H](Cc1ccccc1)C(=O)N[C@@H](Cc1c[nH]c2ccccc12)C(=O)O (H-Leu-Phe-Trp-OH) | 25.38 |
| O=C(O)[C@H](Cc1c[nH]c2ccccc12)NC(=O)[C@H](Cc1ccccc1)NC(=O)[C@H](CO)NC(=O)[C@@H]1Cc2c([nH]c3ccccc23)CN1 (H-[Tpi]SFW-OH) | 30.56 |
| NC(=O)CC[C@H](NC(=O)[C@@H]1Cc2c([nH]c3ccccc23)CN1)C(=O)N[C@@H](Cc1ccccc1)C(=O)N[C@@H](Cc1c[nH]c2ccccc12)C(=O)O (H-[Tpi]QFW-OH) | 41.83 |
| O=C(O)C[C@H](NC(=O)[C@@H]1Cc2c([nH]c3ccccc23)CN1)C(=O)N[C@@H](Cc1ccccc1)C(=O)N[C@@H](Cc1c[nH]c2ccccc12)C(=O)O (H-[Tpi]DFW-OH) | 22.17 |

Each compound was assayed on Mus musculus (assay: Analgesic activity in ICR mouse assessed as increase in pain threshold at 0.15 mmol/kg, po after 60 mins by tail flick method (reference value: 7.45 +/- 8.03 %)).
Type: functional

| SMILES | Activity [%] |
| --- | --- |
| CC(C)C[C@H](N)C(=O)N[C@@H](Cc1ccccc1)C(=O)N[C@@H](Cc1c[nH]c2ccccc12)C(=O)O (H-Leu-Phe-Trp-OH) | 28.79 |
| O=C(O)[C@H](Cc1c[nH]c2ccccc12)NC(=O)[C@H](Cc1ccccc1)NC(=O)[C@H](CO)NC(=O)[C@@H]1Cc2c([nH]c3ccccc23)CN1 (H-[Tpi]SFW-OH) | 42.32 |
| NC(=O)CC[C@H](NC(=O)[C@@H]1Cc2c([nH]c3ccccc23)CN1)C(=O)N[C@@H](Cc1ccccc1)C(=O)N[C@@H](Cc1c[nH]c2ccccc12)C(=O)O (H-[Tpi]QFW-OH) | 47.33 |
| O=C(O)C[C@H](NC(=O)[C@@H]1Cc2c([nH]c3ccccc23)CN1)C(=O)N[C@@H](Cc1ccccc1)C(=O)N[C@@H](Cc1c[nH]c2ccccc12)C(=O)O (H-[Tpi]DFW-OH) | 28.12 |

The compounds below were run on Mus musculus (assay: Analgesic activity in ICR mouse assessed as increase in pain threshold at 0.15 mmol/kg, po after 90 mins by tail flick method (reference value: 7.53 +/- 11.54 %)).
Type: functional

| SMILES | Activity [%] |
| --- | --- |
| CC(C)C[C@H](N)C(=O)N[C@@H](Cc1ccccc1)C(=O)N[C@@H](Cc1c[nH]c2ccccc12)C(=O)O (H-Leu-Phe-Trp-OH) | 20.13 |
| O=C(O)[C@H](Cc1c[nH]c2ccccc12)NC(=O)[C@H](Cc1ccccc1)NC(=O)[C@H](CO)NC(=O)[C@@H]1Cc2c([nH]c3ccccc23)CN1 (H-[Tpi]SFW-OH) | 44.13 |
| NC(=O)CC[C@H](NC(=O)[C@@H]1Cc2c([nH]c3ccccc23)CN1)C(=O)N[C@@H](Cc1ccccc1)C(=O)N[C@@H](Cc1c[nH]c2ccccc12)C(=O)O (H-[Tpi]QFW-OH) | 51.25 |
| O=C(O)C[C@H](NC(=O)[C@@H]1Cc2c([nH]c3ccccc23)CN1)C(=O)N[C@@H](Cc1ccccc1)C(=O)N[C@@H](Cc1c[nH]c2ccccc12)C(=O)O (H-[Tpi]DFW-OH) | 34.55 |

The compounds below were run on Mus musculus (assay: Analgesic activity in ICR mouse assessed as increase in pain threshold at 0.15 mmol/kg, po after 120 mins by tail flick method (reference value: 8.09 +/- 13.28 %)).
Type: functional

| SMILES | Activity [%] |
| --- | --- |
| CC(C)C[C@H](N)C(=O)N[C@@H](Cc1ccccc1)C(=O)N[C@@H](Cc1c[nH]c2ccccc12)C(=O)O (H-Leu-Phe-Trp-OH) | 18.92 |
| O=C(O)[C@H](Cc1c[nH]c2ccccc12)NC(=O)[C@H](Cc1ccccc1)NC(=O)[C@H](CO)NC(=O)[C@@H]1Cc2c([nH]c3ccccc23)CN1 (H-[Tpi]SFW-OH) | 38.45 |
| NC(=O)CC[C@H](NC(=O)[C@@H]1Cc2c([nH]c3ccccc23)CN1)C(=O)N[C@@H](Cc1ccccc1)C(=O)N[C@@H](Cc1c[nH]c2ccccc12)C(=O)O (H-[Tpi]QFW-OH) | 32.33 |
| O=C(O)C[C@H](NC(=O)[C@@H]1Cc2c([nH]c3ccccc23)CN1)C(=O)N[C@@H](Cc1ccccc1)C(=O)N[C@@H](Cc1c[nH]c2ccccc12)C(=O)O (H-[Tpi]DFW-OH) | 40.67 |

Each compound was assayed on Mus musculus (assay: Analgesic activity in ICR mouse assessed as increase in pain threshold at 0.15 mmol/kg, po after 150 mins by tail flick method (reference value: 9.02 +/- 12.19 %)).
Type: functional

| SMILES | Activity [%] |
| --- | --- |
| CC(C)C[C@H](N)C(=O)N[C@@H](Cc1ccccc1)C(=O)N[C@@H](Cc1c[nH]c2ccccc12)C(=O)O (H-Leu-Phe-Trp-OH) | 9.77 |
| O=C(O)[C@H](Cc1c[nH]c2ccccc12)NC(=O)[C@H](Cc1ccccc1)NC(=O)[C@H](CO)NC(=O)[C@@H]1Cc2c([nH]c3ccccc23)CN1 (H-[Tpi]SFW-OH) | 26.47 |
| NC(=O)CC[C@H](NC(=O)[C@@H]1Cc2c([nH]c3ccccc23)CN1)C(=O)N[C@@H](Cc1ccccc1)C(=O)N[C@@H](Cc1c[nH]c2ccccc12)C(=O)O (H-[Tpi]QFW-OH) | 18.32 |
| O=C(O)C[C@H](NC(=O)[C@@H]1Cc2c([nH]c3ccccc23)CN1)C(=O)N[C@@H](Cc1ccccc1)C(=O)N[C@@H](Cc1c[nH]c2ccccc12)C(=O)O (H-[Tpi]DFW-OH) | 13.54 |

The compounds below were run on Mus musculus (assay: Analgesic activity in ICR mouse assessed as increase in pain threshold at 0.15 mmol/kg, po after 180 mins by tail flick method (reference value: 8.75 +/- 9.73 %)).
Type: functional

| SMILES | Activity [%] |
| --- | --- |
| CC(C)C[C@H](N)C(=O)N[C@@H](Cc1ccccc1)C(=O)N[C@@H](Cc1c[nH]c2ccccc12)C(=O)O (H-Leu-Phe-Trp-OH) | 7.98 |
| O=C(O)[C@H](Cc1c[nH]c2ccccc12)NC(=O)[C@H](Cc1ccccc1)NC(=O)[C@H](CO)NC(=O)[C@@H]1Cc2c([nH]c3ccccc23)CN1 (H-[Tpi]SFW-OH) | 25.07 |
| NC(=O)CC[C@H](NC(=O)[C@@H]1Cc2c([nH]c3ccccc23)CN1)C(=O)N[C@@H](Cc1ccccc1)C(=O)N[C@@H](Cc1c[nH]c2ccccc12)C(=O)O (H-[Tpi]QFW-OH) | 22.45 |
| O=C(O)C[C@H](NC(=O)[C@@H]1Cc2c([nH]c3ccccc23)CN1)C(=O)N[C@@H](Cc1ccccc1)C(=O)N[C@@H](Cc1c[nH]c2ccccc12)C(=O)O (H-[Tpi]DFW-OH) | 18.77 |

What follows are compounds tested on Mus musculus (assay: Antiinflammatory activity in ICR mouse assessed as inhibition of xylene-induced ear edema at 0.15 mmol/kg, po administered 30 mins before xylene challenge measured after 2 hrs relative to control).
Type: functional
Method in brief: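 Male ICR mice (20 ± 2 g), randomised to test, vehicle (CMC) and aspirin (10 mg/kg oral) groups. Test agents given orally as CMC suspension. After 30 min, 0.03 mL xylene applied to both faces of the right ear, left ear as control. At 2 h mice were killed and 7 mm ear punches weighed. Edema is the right-minus-left weight, and inhibition is taken against vehicle.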

| SMILES | inhibition in vivo at 150 µmol/kg [%] |
| --- | --- |
| O=C(O)[C@H](Cc1c[nH]c2ccccc12)NC(=O)[C@H](Cc1ccccc1)NC(=O)[C@H](CO)NC(=O)[C@@H]1Cc2c([nH]c3ccccc23)CN1 (H-[Tpi]SFW-OH) | 45.7 |
| NC(=O)CC[C@H](NC(=O)[C@@H]1Cc2c([nH]c3ccccc23)CN1)C(=O)N[C@@H](Cc1ccccc1)C(=O)N[C@@H](Cc1c[nH]c2ccccc12)C(=O)O (H-[Tpi]QFW-OH) | 42.4 |
| O=C(O)C[C@H](NC(=O)[C@@H]1Cc2c([nH]c3ccccc23)CN1)C(=O)N[C@@H](Cc1ccccc1)C(=O)N[C@@H](Cc1c[nH]c2ccccc12)C(=O)O (H-[Tpi]DFW-OH) | 40 |
